Source: PubChem BioAssay (several laboratories)
Bfl-1 A1 inh: inhibitors of the anti-apoptotic protein A1, read as caspase activation | 330,000 tested, 0.066% active | MEF A1-2A-BIM cells, Caspase-Glo 3/7 luminescence, 3 h; percent of clofoctol response, vehicle zero | AID 2462 | caspase activation, % (no concentration beside the values);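 active = over half of replicate activation scores above 10%, or exactly half above 10 with the replicate mean above 10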
Beta cell apopt: beta cell apoptosis inhibition; protection from apoptosis, % (concentration not given with the values); 300,000 tested, 0.8% active; AID 435005; INS-1E cytokine-induced death, ATP luminescence, 48 h; percent of positive-control rescue, neutral wells zero;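 active = Every replicate reaches about 75%, or at least half do and their mean reaches it too, limit read from the data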;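 note: 0% = cytokine-treated negative control wells and 100% = positive control rescue; higher means more ATP so stronger rescue from cytokine killing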
T cruzi inh: blocks replication of Trypanosoma cruzi; T. cruzi beta-gal in NIH3T3, luminescence, 90 h; inhibition, % (no concentration beside the values); 300,000 tested, 1.4% active; AID 1885;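 active = mean inhibition across valid replicates above about 55%, limit read from the data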;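 note: signal also drops with host cell toxicity which is not excluded here; 0% = plate median of DMSO wells and 100% = zero luminescence signal; higher percent means less beta-gal luminescence so fewer parasites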
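Test system: β-gal T. cruzi (Tulahuen C4) inside NIH/3T3 cells / Quantity: 5,000 cells/well / Measured by: luminescence from GalScreen with 0.05% NP40, read after 60 min / Medium: DMEM plus 2% FBS / Measure: parasite load inhibition, % / Reagent: Tulahuen C4 trypomastigotes, 5000/well / Schedule: co-culture of at least 90 h after 3 h attachment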
KLF5 inhibitor: kruppel-like factor 5 inhibition; DLD-1 KLF5 promoter-luciferase reporter, luminescence; 290,000 tested, 0.23% active; AID 1700; inhibition, % at 5 µM;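 active = inhibition above a per-plate limit of that plate's mean compound inhibition plus 3 SD, cut at about 60% in these data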;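 note: 0% = DMSO wells and 100% = LY294002 at 200 µM; higher means less KLF5 promoter-driven luciferase light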
HIF activator: HIF pathway transcriptional activation. U2OS HRE-luciferase reporter, luminescence; normalized: DMSO 0%, desferrioxamine 100%. activation, % at 7.5 µM (by protocol). 300,000 tested, 0.32% active. AID 1910;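 active = mean activation of at least 10% of the iron chelator positive control signal, with at least half of replicates also reaching 10%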
Active calls of the source: *; ? = inconclusive; nt = no result shown. The list is not random: actives were taken first. Their share in the collection is about 2.3%.

SMILES	Bfl-1 A1 inh	Beta cell apopt	T cruzi inh	KLF5 inhibitor	HIF activator
Cc1cc(=O)n2[nH]c(-c3ccccc3)cc2n1	-2	0	-11	-81	-9
O=[N+]([O-])c1ccc2nc(NS(=O)(=O)c3ccc(F)cc3)sc2c1	0	-4	-17	5	0
COCCCn1c(SCC(=O)O)nc2cc(OC)c(OC)cc2c1=N	1	nt	-19	-18	0
Cc1nnsc1C(=O)Nc1ccc(S(=O)(=O)N2CCC(C)CC2)cc1	-1	4	-36	-23	0
Cc1ccc(S(=O)(=O)NCCNS(=O)(=O)c2ccc(C)cc2)cc1	1	-6	2	-33	-1
CCN(CC)CCCNc1ccc(-c2nnc(-c3ccc(OCC(C)C)cc3)o2)cn1	-1	14	55*	-23	-4
CC1Sc2ccc(C(=O)NCc3cccc(C(F)(F)F)c3)cc2NC1=O (stereo unspecified)	0	6	nt	nt	nt
O=c1c2ccccc2sn1-c1ccc(S(=O)(=O)N2CCCCC2)cc1	-3	-9	43	-15	0
COCCN(CCOC)C(=O)c1cc2sc3ccccc3c2s1	0	2	16	0	0
CCc1cc2c(=O)nc3n(c2s1)Cc1ccccc1/C3=C(/O)c1ccccc1Cl	0	89*	17	-34	0
Cc1ccc(NC(=S)N/N=C/c2ccc([N+](=O)[O-])s2)cc1	0	?	63*	16	4
CCOC(=O)C1CCCN(S(=O)(=O)c2ccc(S(=O)(=O)N(CC)CC)cc2)C1 (stereo unspecified)	0	110*	27	0	0
CC/C(=N/NC(=O)c1ccccc1O)c1c(C)[nH]n(-c2ccccc2)c1=O	0	36	-11	nt	0
CC1(C)CC(=O)c2c(O)cc(OCC(=O)Nc3ccc(S(N)(=O)=O)cc3)cc2O1	0	-6	-5	-16	0
CC(=O)c1cccc(NS(=O)(=O)c2ccc(-c3cc(C)no3)s2)c1	0	13	-32	-5	44*
COc1cc(/C=N/NC(=O)c2nc3ccccn3c2C)cc(OC)c1O	0	1	81*	-14	0
Cc1ccc2nc(N(CCCN(C)C)C(=O)c3ccco3)sc2c1	-1	-2	56*	-49	0
N=C1c2ccccc2CN1c1ccc(N2CCOCC2)c(S(=O)(=O)Nc2ccc(Cl)cc2)c1	1	10	-1	-12	0
Cc1ccc(-c2c[n+]3c(n2-c2ccccc2)CCC3)cc1	0	100*	55*	9	1
CCc1ccc(NC(=S)NC2CC3CCCC(C2)N3Cc2cccs2)cc1 (stereo unspecified)	1	nt	56*	-7	0
COc1ccc(OCCCC(=O)ON=C(N)c2ccccc2Cl)cc1	0	-6	nt	nt	nt
CC(=O)c1ccc(-n2cc(-c3ccc(C(C)(C)C)cc3)[n+]3c2SCCC3)cc1	-1	50	68*	-4	0
CC(C)(CN1CCN(C(c2ccccc2)c2ccccc2)CC1)NS(=O)(=O)c1ccccc1	0	15	62*	-19	-1
Cc1c(C(=O)Nc2cccc([N+](=O)[O-])c2)csc1-c1ccccc1	-6	3	60*	-162	1
CCCC[n+]1ccn(C2=C([O-])c3ccccc3C(=O)/C2=N\S(=O)(=O)c2ccc(Br)cc2)c1	0	90*	11	-31	-1
SMILES	Bfl-1 A1 inh	Beta cell apopt	T cruzi inh	KLF5 inhibitor	HIF activator
C/C(=N\NC(=O)c1c[nH]c2ccccc12)c1ccccn1	-2	17	82*	-58	5
COc1ccc(Nc2nc(-c3cccc([N+](=O)[O-])c3)nc3ccccc23)cc1	0	11	65*	5	0
CCOc1ccc(CCNC(=O)C2CCCN(S(=O)(=O)N3CC(C)CC(C)C3)C2)cc1OCC (stereo unspecified)	2	-5	24	-29	0
COc1ccc(-c2cn(-c3ccc(Br)cc3)c3[n+]2CCS3)cc1	0	57	29	-14	0
Cc1cc(=O)n2[nH]cc(-c3ccccc3)c2n1	-1	-5	-8	-24	0
CC(C)c1nc(-c2ccccc2)c(-c2ccccc2)[nH]1	1	88*	4	-8	0
COc1ccccc1NC(=O)C1CC(C)OC1=O (stereo unspecified)	0	-3	nt	nt	0
O=C(CN1CCN(S(=O)(=O)c2ccc(Br)cc2)CC1)N/N=C/c1ccc(Br)s1	0	-3	63*	-27	0
CCc1ccc(OCC(=O)NC(NC(=S)Nc2ccccc2C)C(Cl)(Cl)Cl)cc1 (stereo unspecified)	-1	8	55*	-3	-2
COc1ccc(OCCCC(=O)Nc2nc(-c3ccccn3)cs2)cc1	0	6	62*	-6	0
COc1ccc(CNc2cccc3[nH]c(C(F)(F)F)nc23)cc1	0	nt	29	-13	1
COC(=O)C1=C(C)N(Cc2ccccc2)C(=NCc2ccccc2)N[C@H]1c1cccc(C(F)(F)F)c1	0	113*	nt	nt	nt
O=C(NCc1ccccc1)c1onc(CSc2ccc(Cl)cc2)c1C(=O)NCC1CC1	-1	-1	4	nt	0
CCN(Cc1ccncc1)C(=O)c1cc(COc2c(C)cccc2C)on1	0	-2	57*	-48	1
CN(C)CCCNc1ccc(-c2nn(C)c(=O)c3ccccc23)cc1[N+](=O)[O-]	2	9	68*	-15	0
O=C(Nc1ccc(S(=O)(=O)N2CCOCC2)cc1)c1cccc(Br)c1	1	3	-9	0	0
CCOC(=O)[C@@H]1[C@H]2COc3cc(OC)ccc3[C@H]2N2C(=O)N(c3ccc(C(F)(F)F)cc3)C(=O)[C@]12C	-2	108*	nt	nt	nt
COCCCn1c(SCc2nnc(-c3ccc(OC)c(OC)c3)o2)nc2ccccc2c1=O	0	0	14	-29	0
Cc1cc(C)c(C)c(S(=O)(=O)NCC(=O)Nc2ccc(F)cc2)c1C	-2	2	-1	-18	0
Nc1nonc1-n1nnc(C(=O)N/N=C/c2ccccc2Br)c1CN1CCCC1	0	4	-4	-90	-1
O=C(NCc1cccnc1)c1ccc(NS(=O)(=O)c2ccccc2)cc1	1	-3	-2	6	0
COc1ccc(OC)c(NC(=O)c2cccc(Cn3cc(Br)c([N+](=O)[O-])n3)c2)c1	0	nt	64*	-8	0
Cc1cccc(NC(=O)c2cccc(Cn3cc(Br)c([N+](=O)[O-])n3)c2)c1C	0	6	58*	-9	0
O=C(CNC(=O)C(c1ccccc1)c1ccccc1)N/N=C/c1ccc(O)cc1O	0	44	23	40	11*
O=C(/C=C/c1ccccc1)c1ccc2c(c1)OCCCCO2	-4	4	-21	-80	4
CC(=O)c1ccc(NC(=O)c2cn(-c3ccccc3)nc2-c2ccncc2)cc1	1	1	26	23	0
